Test results from PubChem BioAssay.
Records with an inconclusive call do not appear.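 Rule for the calls, unless noted: active = cell viability at or below a set limit in both duplicate runs, the limit being the all-compound median minus 4 SD (cut at about 23% in these data, passing the limit was not always enough); inconclusive = no clear call, values can overlap the other calls; inactive = the rest.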

What was measured:
[1] = S. cerevisiae growth inhibition in permissive medium (OD615), pilot counter-assay for S. cerevisiae lifespan shortening project, permissive growth control (AID 705;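 active = growth inhibition above 25% in both replicates, a cutoff set 3 SD above the mean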); settings: OD615, 24 h, at 10 µM, hits give high values
Method in brief: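 System: engineered DeaD yeast; Medium: permissive raffinose/galactose medium; Compound dosing: 10 µM single dose, 0.25% DMSO; Incubation: 4 h cell pre-growth, 24 h exposure at 30 °C; Technique: OD at 615 nm; Evaluation: growth inhibition from lowered OD615 after 24 h.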

[2] = S. cerevisiae growth inhibition in restrictive medium, OD615, pilot screen, restrictive growth control, yeast lifespan reduction project (AID 706;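 active = growth inhibition above a set limit, 3 SD over mean compound inhibition, in both replicates, cut at about 43% in these data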;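 note: modified DeaD lifespan yeast strain shifted to restrictive glucose medium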); settings: OD615, 48 h, at 10 µM, hits give high values
Method in brief: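 Material: modified S. cerevisiae; buffer or medium: CSMM-D glucose medium; doses: one concentration, 10 µM final, 0.25% DMSO; incubation: 48 h compound exposure at 30 °C; detection: optical density at 615 nm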

[3] = doxorubicin toxicity protection in MRP-1 cells – H69AR cells, CellTiter-Glo, duplicate, MRP-1 activator project, pilot screen (AID 807;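 active = viability increase at or above a cutoff of the median across tested compounds plus 3 SD, cut at about 8.5% in these data, passing the limit was not always enough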;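 note: compound pretreatment 18-22 h then 72 h combined with doxorubicin; 0% = doxorubicin alone and 100% = vehicle without doxorubicin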); settings: H69AR viability with doxorubicin, CellTiter-Glo luminescence; at 10 µM; hits give high values
[4] = viability of HCT116 without oncogenic beta-catenin – human colon tumor cells, pilot screen (AID 823); settings: HCT116 beta-catenin knockout viability, CellTiter-Glo, 60 h; at 10 µM; hits give low values;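 note: 0% = wells killed by 20 µM Hyamine and 100% = untreated DMSO cell wells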
[5] = viability of PTEN-null HCT116 cells – cell-based, HCT116 clonal line, CellTiter-Glo, pilot screen (AID 824;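 active = viability at or below 27.92% in each of two runs, the all-compound median minus 4 SD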;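 note: 0% = 20 µM Hyamine control and 100% = vehicle cell control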); settings: HCT116 PTEN-deleted viability, 60 h, at 10 µM, hits give low values
[6] = RAM pathway blockade in budding yeast – dse1pr::URA3 reporter, 5-FOA selection, pilot screen (AID 869;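 active = inhibition over a set limit, the all-compound mean plus 3 SD, in both replicate runs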;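 note: 0% = DMSO wells with no growth and 100% = 10 µM 1-NA-PP1 with full growth; RAM network block rescues cells from 5-FOA so hits raise OD615 growth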); settings: S. cerevisiae dse1pr::URA3 5-FOA growth, OD615, 2 d; at 10 µM; hits give high values; strain carries analog-sensitive mutant Cbk1 kinase
[7] = RAM signaling pathway blockade in yeast – S. cerevisiae, Pdr1DBD-CYC8 efflux-inhibited sensitized strain, primary screen (AID 1298;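 active = RAM network inhibition above 8.4% in each of two replicates, 3 SD over the compound average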;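 note: 0% = DMSO untreated cells without growth and 100% = 10 µM 1-NA-PP1 full growth; higher means more yeast growth rescued from 5-FOA killing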); settings: S. cerevisiae cbk1-as DSE1-URA3 strain, 5-FOA growth OD615, 2 d; at 50 µM; hits give high values

COc1ccc(C2CC(c3ccc(Cl)c(Cl)c3)Nc3nc(N)nn32)cc1 (stereo not given)
inactive: growth inhibition [1] -6.79% | growth inhibition [2] 12.7% | viability increase [3] -2.3% | viability [4] 75.4% | viability [5] 76.4% | inhibition [6] 2.52% | RAM network inhibition [7] 5.52%

CCOc1ccc(NS(=O)(=O)c2ccc3[nH]c(=O)oc3c2)cc1
inactive: growth inhibition [1] -11.6% | growth inhibition [2] -10.5% | viability increase [3] 1.01% | viability [4] 101% | viability [5] 92.6% | inhibition [6] 3.46% | RAM network inhibition [7] 4.48%

Cc1cc(C)c(C#N)c(Oc2ccc(O)cc2)n1
inactive: growth inhibition [1] -14.7% | growth inhibition [2] -10.3% | viability increase [3] -2.42% | viability [4] 98.7% | viability [5] 90.9% | inhibition [6] 2.56% | RAM network inhibition [7] 2.67%

Cn1c(=O)c2c(nc(OCc3ccccc3)n2C)n(C)c1=O
inactive: growth inhibition [1] -2.8% | growth inhibition [2] -0.39% | viability increase [3] 3.09% | viability [4] 100% | viability [5] 98.3% | inhibition [6] -0.115% | RAM network inhibition [7] 0.26%

CC(C)CC(=O)Nc1ccc2oc(-c3cccnc3)nc2c1
inactive: growth inhibition [1] 2.48% | growth inhibition [2] 2.53% | viability increase [3] -1.73% | viability [4] 100% | viability [5] 94% | inhibition [6] 1.53% | RAM network inhibition [7] -0.72%

CCOC(=O)CCc1c(C)n(CC)c2ncnn2c1=O
inactive: growth inhibition [1] -3.41% | growth inhibition [2] -0.57% | viability increase [3] -0.77% | viability [4] 102% | viability [5] 101% | inhibition [6] 0.735% | RAM network inhibition [7] 0.04%

CC1Cc2ccccc2N1C(=O)C1CCCN(S(=O)(=O)c2cccc3cccnc23)C1 (stereo not given)
inactive: growth inhibition [1] -6.46% | growth inhibition [2] -11% | viability increase [3] -5.48% | viability [4] 67.9% | viability [5] 62.2% | inhibition [6] 2.08% | RAM network inhibition [7] 7.93%

CC(/C=C/c1ccccc1)=N/O
inactive: growth inhibition [1] -2.33% | growth inhibition [2] 2.71% | viability increase [3] 0.26% | viability [4] 98.3% | viability [5] 106% | inhibition [6] -0.595% | RAM network inhibition [7] 4.55%

CCOc1ccc(N2C(=O)c3ccccc3C2O)cc1 (stereo not given)
inactive: growth inhibition [1] 6.33% | growth inhibition [2] 11.8% | viability increase [3] 1.68% | viability [4] 101% | viability [5] 87.5% | inhibition [6] -0.05% | RAM network inhibition [7] 2.58%

COc1ccc(C2CC(=O)N3CN(c4ccc(C)c(Cl)c4)CSC3=C2C#N)cc1OC (stereo not given)
inactive: growth inhibition [1] 2.02% | growth inhibition [2] 21.1% | viability increase [3] -4.27% | viability [4] 85.7% | viability [5] 93.6% | inhibition [6] 0.435% | RAM network inhibition [7] -1.09%

CCN1CCN(Cc2nc3c(c(=O)n(C)c(=O)n3C)n2Cc2ccc(Cl)cc2Cl)CC1
inactive: growth inhibition [1] -9.72% | growth inhibition [2] -16.2% | viability increase [3] -3.62% | viability [4] 99.1% | viability [5] 98.8% | inhibition [6] 0.615% | RAM network inhibition [7] 1.52%

COc1ccc(NC(=O)Nc2ccc(OCC(=O)N3CCOCC3)cc2)cc1OC
inactive: growth inhibition [1] -13% | growth inhibition [2] -1.38% | viability increase [3] -2.34% | viability [4] 88.4% | viability [5] 90.5% | inhibition [6] 0.595% | RAM network inhibition [7] 0.11%

Cc1cccc(NC(=O)C2CCN(S(=O)(=O)c3cccc4cccnc34)CC2)c1
inactive: growth inhibition [1] 3.19% | growth inhibition [2] 11.8% | viability increase [3] -1.52% | viability [4] 88.2% | viability [5] 81.8% | inhibition [6] 3.88% | RAM network inhibition [7] 2.49%

Cc1ccoc1C(=O)NCc1occc1C(=O)O
inactive: growth inhibition [1] -12.6% | growth inhibition [2] -16.8% | viability increase [3] -3.44% | viability [4] 96.2% | viability [5] 93.1% | inhibition [6] -0.575% | RAM network inhibition [7] 1.58%

O=C(CCCCn1c(=O)[nH]c2ccccc2c1=O)NC1CCN(Cc2ccccc2)CC1
inactive: growth inhibition [1] -14.6% | growth inhibition [2] -22.8% | viability increase [3] -0.32% | viability [4] 91.4% | viability [5] 89% | inhibition [6] 0.41% | RAM network inhibition [7] 0.63%

CC(=O)N1CSCC1C(=O)N1CCN(c2ccc(N3CCOCC3)nn2)CC1 (stereo not given)
inactive: growth inhibition [1] 5.2% | growth inhibition [2] 12.4% | viability increase [3] -0.66% | viability [4] 103% | viability [5] 95.1% | inhibition [6] 1.55% | RAM network inhibition [7] 0.26%

COc1ccc(N(CC(=O)NCc2cccs2)S(=O)(=O)c2c(C)nn(C)c2C)cc1
inactive: growth inhibition [1] -2.88% | growth inhibition [2] -15.2% | viability increase [3] -3.49% | viability [4] 88.6% | viability [5] 86.9% | inhibition [6] 0.535% | RAM network inhibition [7] -0.27%

O=C(Nc1ccccc1)C1CC(=O)N(C2CCCCC2)C1 (stereo not given)
inactive: growth inhibition [1] -8.56% | growth inhibition [2] 7.07% | viability increase [3] 1.42% | viability [4] 105% | viability [5] 101% | inhibition [6] 1.58% | RAM network inhibition [7] 3.42%

COc1ccc(OC)c(C2CC(=O)N3CN(c4ccccc4)CSC3=C2C#N)c1 (stereo not given)
inactive: growth inhibition [1] 0.46% | growth inhibition [2] 26.8% | viability increase [3] -4.09% | viability [4] 96.2% | viability [5] 94.5% | inhibition [6] 1.09% | RAM network inhibition [7] 0.06%

O=C(Nc1ccc(Br)cc1F)c1ccncc1
inactive: growth inhibition [1] -7.26% | growth inhibition [2] -13.4% | viability increase [3] 1.37% | viability [4] 97% | viability [5] 98.6% | inhibition [6] 2.7% | RAM network inhibition [7] 5.07%

O=C(NCCN1CCOCC1)NC1(C(F)(F)F)Oc2ccccc2O1
inactive: growth inhibition [1] -11% | growth inhibition [2] 4.58% | viability increase [3] -4.99% | viability [4] 76.3% | viability [5] 84.5% | inhibition [6] 0.645% | RAM network inhibition [7] 0.82%

CC(N=C1NS(=O)(=O)c2ccccc21)c1ccccc1 (stereo not given)
inactive: growth inhibition [1] 0.11% | growth inhibition [2] 1.27% | viability increase [3] 0.15% | viability [4] 103% | viability [5] 96.2% | inhibition [6] -0.16% | RAM network inhibition [7] 5.97%

CCOCCn1c(SCc2cccc(C)c2)nc2c1c(=O)[nH]c(=O)n2C
inactive: growth inhibition [1] -7.34% | growth inhibition [2] 10% | viability increase [3] -5.79% | viability [4] 98% | viability [5] 87.4% | inhibition [6] 0.905% | RAM network inhibition [7] 2.37%

Cc1c(C(=O)NCc2cccnc2)sc2nc(-c3ccccc3)cn12
inactive: growth inhibition [1] -4.69% | growth inhibition [2] 8.62% | viability increase [3] 0.16% | viability [4] 101% | viability [5] 89.5% | inhibition [6] 2.61% | RAM network inhibition [7] 7.67%

Cc1cc(Nc2cc(C(=O)O)ccc2C)n2ncnc2n1
inactive: growth inhibition [1] 4.96% | growth inhibition [2] -2.32% | viability increase [3] 0.41% | viability [4] 95.9% | viability [5] 102% | inhibition [6] 0.71% | RAM network inhibition [7] 0.57%

Cc1c(C(=O)Nc2ccncc2)sc2nc(-c3ccccc3)cn12
inactive: growth inhibition [1] 0.39% | growth inhibition [2] 9.21% | viability increase [3] 2.2% | viability [4] 89.2% | viability [5] 89.2% | inhibition [6] 0.99% | RAM network inhibition [7] -1.99%

COc1ccc(N(CC(=O)NCc2cccs2)S(=O)(=O)c2cccnc2)cc1
inactive: growth inhibition [1] 5.41% | growth inhibition [2] 4.48% | viability increase [3] -0.05% | viability [4] 107% | viability [5] 106% | inhibition [6] 0.045% | RAM network inhibition [7] 7.1%

Cc1cccc(-n2ccnc2SCC(=O)Nc2nnc(C)s2)c1
inactive: growth inhibition [1] -5.12% | growth inhibition [2] 20.3% | viability increase [3] -4.56% | viability [4] 76.9% | viability [5] 72.8% | inhibition [6] 1.13% | RAM network inhibition [7] 6.22%

CCCCC(=O)Nc1ccc2c(c1)C(=O)NC2=O
inactive: growth inhibition [1] -2.94% | growth inhibition [2] -3.99% | viability increase [3] 0.07% | viability [4] 101% | viability [5] 94.5% | inhibition [6] 2.62% | RAM network inhibition [7] 2.45%

CCCCCn1c(CCCNC(=O)CC)nc2ccccc21
inactive: growth inhibition [1] -8.6% | growth inhibition [2] -0.63% | viability increase [3] -2.94% | viability [4] 89% | viability [5] 97.6% | inhibition [6] 0.405% | RAM network inhibition [7] 2.13%

CCN(CC)CCNC(=O)c1sc2nc(-c3ccccc3)cn2c1C
inactive: growth inhibition [1] -2.38% | growth inhibition [2] 6.54% | viability increase [3] -1.73% | viability [4] 83.2% | viability [5] 81.4% | inhibition [6] 0.06% | RAM network inhibition [7] 1.57%

CC1CN(C2CC(C)(C)NC(C)(C)C2)CCC1=O (stereo not given)
inactive: growth inhibition [1] -5.84% | growth inhibition [2] -0.43% | viability increase [3] 1.05% | viability [4] 96.7% | viability [5] 100% | inhibition [6] -0.505% | RAM network inhibition [7] 5.32%

Cn1c(C(=O)NCCN2CCN(Cc3ccccc3)CC2)cc2c(=O)n(C)c3ccccc3c21
inactive: growth inhibition [1] -0.4% | growth inhibition [2] 5.33% | viability increase [3] -6.61% | viability [4] 78.5% | viability [5] 79% | inhibition [6] -0.115% | RAM network inhibition [7] 2.19%

N/C(CC(=O)Nc1cccc(C(F)(F)F)c1)=N/O
inactive: growth inhibition [1] -0.19% | growth inhibition [2] 2.58% | viability increase [3] -1.91% | viability [4] 96.5% | viability [5] 101% | inhibition [6] 1.16% | RAM network inhibition [7] 4.4%

CC1=C(C(=O)OCC(C)C)C(c2ccccc2Cl)NC(=O)N1C (stereo not given)
inactive: growth inhibition [1] -4.34% | growth inhibition [2] -8.57% | viability increase [3] -3.3% | viability [4] 58.5% | viability [5] 67.8% | inhibition [6] 0.59% | RAM network inhibition [7] 1.74%
